Drawing on ChEMBL document CHEMBL3871264, “Design of a novel thiophene inhibitor of 15-lipoxygenase-1 with both anti-inflammatory and neuroprotective properties” (Eur J Med Chem, 2016), this text covers inhibition, Vmax(app) and Activity for one compound.

Active and inactive are the calls of the source. No cut-off for these calls is given here.

The target in data set [1] is T1, Polyunsaturated fatty acid lipoxygenase ALOX15 (Mus musculus) (UniProt P39654).
T1 sequence (whole entry): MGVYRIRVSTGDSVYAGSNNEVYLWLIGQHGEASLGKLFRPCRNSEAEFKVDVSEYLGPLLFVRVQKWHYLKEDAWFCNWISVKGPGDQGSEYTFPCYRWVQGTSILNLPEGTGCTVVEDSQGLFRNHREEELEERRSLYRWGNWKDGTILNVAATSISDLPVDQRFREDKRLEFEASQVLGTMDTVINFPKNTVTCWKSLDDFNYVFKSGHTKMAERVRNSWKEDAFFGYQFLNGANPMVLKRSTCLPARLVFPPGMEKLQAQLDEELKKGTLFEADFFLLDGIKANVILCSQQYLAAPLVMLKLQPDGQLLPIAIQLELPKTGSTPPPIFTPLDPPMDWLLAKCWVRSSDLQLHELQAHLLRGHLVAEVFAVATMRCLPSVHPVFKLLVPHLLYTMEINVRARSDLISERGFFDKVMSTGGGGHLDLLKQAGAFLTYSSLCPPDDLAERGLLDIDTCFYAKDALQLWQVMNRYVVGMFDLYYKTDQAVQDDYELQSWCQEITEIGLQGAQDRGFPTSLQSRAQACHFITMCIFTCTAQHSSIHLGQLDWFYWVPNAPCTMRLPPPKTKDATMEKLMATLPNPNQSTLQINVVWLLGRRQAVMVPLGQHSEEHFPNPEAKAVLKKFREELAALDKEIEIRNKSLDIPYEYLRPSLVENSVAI
Description: Inhibition of 15-LOX-1 in C57bl/6 mouse precision-cut lung slices assessed as reduction in LPS-stimulated IL-1beta mRNA expression level at 50 uM incubated for 20 hrs followed by LPS stimulation for 4 hrs in presence of linoleic acid by RT-qPCR analysis. The method, boiled down:
(§1)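 Lung slices, 250 μm, were cut from agarose-filled lungs of male C57bl/6 mice aged 8-10 weeks and cultured at 37 °C in 5% CO2 in supplemented DMEM, 3 slices per well. Inhibitor was given for 20 h with 10 μM linoleic acid. For the last 4 h, 10 ng/ml LPS plus 10 ng/ml IFNγ were added. Read-out was RT-qPCR (10 ng cDNA, GAPDH assay included), in duplicate or triplicate wells, as fold change versus LPS/linoleic acid control, with 4-6 independent experiments.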

The target of data set [2] is T2, Polyunsaturated fatty acid lipoxygenase ALOX15 (Homo sapiens) (UniProt P16050).
T2 sequence (whole entry): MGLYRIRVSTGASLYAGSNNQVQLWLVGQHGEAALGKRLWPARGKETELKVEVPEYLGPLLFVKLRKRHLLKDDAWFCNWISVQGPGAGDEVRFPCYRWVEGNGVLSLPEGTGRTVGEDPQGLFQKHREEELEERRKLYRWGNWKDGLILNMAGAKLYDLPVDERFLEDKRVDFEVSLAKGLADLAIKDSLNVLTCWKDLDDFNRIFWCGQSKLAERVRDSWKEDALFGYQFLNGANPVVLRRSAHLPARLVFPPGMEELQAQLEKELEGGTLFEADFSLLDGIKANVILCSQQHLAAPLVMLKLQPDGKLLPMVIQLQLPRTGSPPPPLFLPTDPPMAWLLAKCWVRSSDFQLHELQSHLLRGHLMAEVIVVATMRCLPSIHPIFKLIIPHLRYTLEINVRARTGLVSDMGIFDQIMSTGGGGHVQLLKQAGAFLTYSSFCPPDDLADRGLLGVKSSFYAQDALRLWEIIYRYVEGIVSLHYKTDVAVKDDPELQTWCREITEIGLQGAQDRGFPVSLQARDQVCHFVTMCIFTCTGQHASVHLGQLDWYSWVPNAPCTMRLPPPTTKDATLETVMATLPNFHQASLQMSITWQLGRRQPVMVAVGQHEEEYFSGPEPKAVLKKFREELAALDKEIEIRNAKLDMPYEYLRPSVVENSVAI
Description: Competitive inhibition of human 15-LOX-1 assessed as apparent Vmax at 15 uM by Lineweaver-Burk plot analysis (reference value: 1.6 +/- 0.2 10^-4abs/s). The method, boiled down:
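Purified enzyme activity was read as UV absorbance at 234 nm of the product formed from linoleic acid substrate, in 96-well format. Substrate-dependence runs were done with and without inhibitor. Apparent Km and Vmax were derived from Lineweaver-Burk plots.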

The next data set is filed under the species Mus musculus. Description: Toxicity in C57bl/6 mouse precision-cut lung slices assessed as decrease in tissue viability up to 50 uM after 20 hrs in presence of linoleic acid by lactate dehydrogenase release assay. Type of data set: organism-based. The settings on record: in vivo. The method, boiled down: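 Mouse lung slices were cultured with inhibitor and 10 μM linoleic acid for 20 h at 37 °C. LDH released into the medium was measured by automated analyzer.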

Data set [3] addresses T1, Polyunsaturated fatty acid lipoxygenase ALOX15 (Mus musculus). In words: Inhibition of 15-LOX-1 in C57bl/6 mouse precision-cut lung slices assessed as reduction in LPS-stimulated IL-6 mRNA expression level at 50 uM incubated for 20 hrs followed by LPS stimulation for 4 hrs in presence of linoleic acid by RT-qPCR analysis. A digest of the protocol: as §1
Background: In qPCR the cycle at which signal appears reflects the starting amount.

Data set [4] shares this target. In words: Inhibition of 15-LOX-1 in C57bl/6 mouse precision-cut lung slices assessed as reduction in LPS-stimulated TNFalpha mRNA expression level at 50 uM incubated for 20 hrs followed by LPS stimulation for 4 hrs in presence of linoleic acid by RT-qPCR analysis. The method, boiled down:
as §1

For data set [5] the target is unchanged. In words: Inhibition of 15-LOX-1 in mouse HT22 cells assessed as inhibition of glutamate-induced superoxide production in mitochondria at 10 uM incubated for 14 to 16 hrs by mitoSOX staining based FACS analysis. The settings on record: HT-22. A digest of the protocol: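 HT-22 cells were seeded at 5x10^4 per well and incubated overnight. They were then given 4 mM glutamate with or without 10 µM inhibitor or 1 µM PD146176 for 14-16 h. Cells were stained with MitoSOX at 2.5 µM final for 30 min at 37 °C, and fluorescence intensity was measured by flow cytometry (488 nm excitation). At least 3 experiments were run, each in triplicate.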

For data set [6] the target is unchanged. Description: Inhibition of 15-LOX-1 in mouse HT22 cells assessed as protection against glutamate-induced cell impedance at 5 to 10 uM cotreated with glutamate measured for 16 to 20 hrs by real time cell viability assay. Type of data set: cell-based. To be noted: HT-22. The method, boiled down: (§2)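 HT-22 cells were seeded at 8x10^3 per well, incubated overnight, then given 4 mM glutamate. Inhibitor was either co-applied (1-20 µM; PD146176 at 1 µM) or added at 10 µM 2, 4, 6 or 8 h after glutamate. Impedance was recorded in real time for 16-20 h, with cell index normalized just before glutamate addition.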

For data set [7] the target is unchanged. In words: Inhibition of 15-LOX-1 in mouse HT22 cells assessed as protection against glutamate-induced cell impedance at 10 uM incubated up to 8 hrs following glutamate challenge measured up to 20 hrs by real time cell viability assay. Type of data set: cell-based. The settings on record: HT-22. The method, boiled down: as §2

Broadly, the inhibition is the drop in the measured response relative to a control, in per cent. `CCCCNC(=O)c1cc(-c2ccccc2)sc1N`: the inhibition in data set [1], in data set [3] and in data set [4] was 50% throughout. For the same compound, in data set [2], the Vmax(app) is 1.6 ×10⁻⁴ abs/s. Besides, in the data set filed under Mus musculus, the Activity entry is listed as “Non-Toxic”. Moreover, the inhibition result in data set [5], in data set [6] and in data set [7] was “Active” each time.
